A selection: hits, their analogues and other compounds. The true share with any hit is near 2.6%.
RAD54 branch: inhibitors of human RAD54 branch migration; Q92698; RAD54 Holliday junction branch migration, FAM/BHQ fluorescence; inhibition, % at 10.4 µM; 360,000 compounds, 0.14% hits; AID 602329;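 active = mean normalized replicate activity at least 40 and at least half of replicates scoring 40 or more; inconclusive = only one of the two criteria met; inactive = mean below 40 and under half of replicates reaching 40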;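 note: inhibitors cause a drop in the FAM fluorescence signal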
E-sel inducer: induces E-selectin expression in human endothelial cells; P16581; HUVEC E-selectin immunofluorescence imaging; normalized: neutral wells 0, TNF-alpha wells 100; activation, % at 7.58 µM; 260,000 compounds, 0.37% hits;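 active = mean E-selectin-positive cell signal at least 10% of the positive control, reached in at least 60% of replicates, without over 20% cell loss; inconclusive = no rule given, readout overlaps actives, possibly toxicity-flagged; inactive = the rest, including those meeting only one limit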
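Read-out: % PE-positive cells | Test system: HUVEC | Doses: One compound dose added by pin transfer | Buffer or medium: EGM-2 over gelatin coat | Signal: Immunofluorescence imaging | Benchmarks: TNF-alpha, DMSO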
Ecoli rRNA inh: inhibits bacterial ribosomal RNA function over humanized ribosomes. 350,000 compounds, 1.6% hits. GFP signal change (wild-type ribosome), % (test concentration not listed). E. coli WT GFP vs humanized-ribosome RFP mutants, fluorescence, 24 h; stronger effect = lower value; DMSO median 0, no signal -100. AID 720706;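 active = significant combined selectivity score with lowered wild-type GFP, culture density cut under 30%, mutant RFP and density less affected; inactive = any of these conditions unmet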
RAD52 anneal inh: RAD52 (human) annealing inhibition. P43351. recombinant RAD52 DNA annealing, FRET fluorescence. inhibition, % at 18.7 µM. 360,000 compounds, 0.46% hits. AID 651710;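 active = every replicate showing at least 50% inhibition; inconclusive = mean inhibition at least 50% but not in every replicate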
INS-1E GSIS act: GLuc luminescence reporter in INS-1E cells, primary screen for activators of glucose-dependent secretion of insulin | INS-1E GLuc reporter insulin secretion, 2-3 h | activation, % at 16.6 µM | 370,000 compounds, 0.61% hits;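 active = lowest replicate activation of at least 40%, so every replicate reaches that level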
MLL AF4-AF9 inh: inhibitors of human MLL-AF4/AF9 interaction | AlphaScreen, biotin-AF4 peptide binding to FLAG-AF9 | 350,000 compounds, 0.47% hits | inhibition, % at 10 µM | AID 651704;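 active = every replicate reaching a set inhibition limit, whatever the replicate mean, cut at about 25% in these data; inconclusive = mean inhibition reaches that limit but some replicates miss it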
Target sequence (P42568 whole entry, looked up): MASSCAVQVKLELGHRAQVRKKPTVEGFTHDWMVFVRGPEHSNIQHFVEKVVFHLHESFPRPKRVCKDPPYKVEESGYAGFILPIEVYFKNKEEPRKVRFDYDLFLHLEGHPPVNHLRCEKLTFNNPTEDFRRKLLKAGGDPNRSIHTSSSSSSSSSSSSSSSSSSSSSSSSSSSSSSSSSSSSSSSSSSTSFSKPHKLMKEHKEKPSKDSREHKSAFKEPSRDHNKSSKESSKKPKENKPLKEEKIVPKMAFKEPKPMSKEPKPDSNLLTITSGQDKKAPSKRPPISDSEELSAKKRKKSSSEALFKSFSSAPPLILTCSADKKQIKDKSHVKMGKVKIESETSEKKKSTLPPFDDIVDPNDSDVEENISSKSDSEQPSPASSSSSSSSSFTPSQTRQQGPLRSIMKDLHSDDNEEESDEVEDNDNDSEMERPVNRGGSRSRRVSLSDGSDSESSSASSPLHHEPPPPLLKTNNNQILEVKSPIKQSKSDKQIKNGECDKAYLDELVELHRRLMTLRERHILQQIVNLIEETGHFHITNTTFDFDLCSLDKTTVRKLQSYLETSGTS
AID977621: growth inhibition of wild-type GFP E. coli, dose response, H69 mutant RFP, cherry-pick | activity change, negative = inhibition at 50 µM | 1,900 tested, under 10 active | E. coli wild-type GFP strain growth, fluorescence, 24 h | AID 977621 | shares compounds with Ecoli rRNA inh;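 active = Wild-type ribosome reporter drop at least double the humanized mutant ribosome reporter drop, growth loss under a set limit; inconclusive = no clear call, values can overlap the other calls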;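 note: wild-type GFP and H69 mutant RFP strains grown together 50/50 in each well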
AID977628: E. coli growth inhibition, wild-type GFP versus h24 humanized RFP strain, dose response, h24 mutant RFP vs wild-type GFP, cherry-pick; E. coli WT GFP strain growth, fluorescence, 24 h; shares compounds with Ecoli rRNA inh; 1,900 tested, under 10 active; activity change, negative = inhibition at 50 µM; AID 977628;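 active = compound lowering the normal-ribosome reporter at least twice as much as the humanized-ribosome reporter, growth loss under a set limit; inconclusive = no clear call, values can overlap the other calls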;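 note: wild-type GFP and h24 humanized RFP strains co-cultured 1 to 1 per well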
Each line names hits and unclear results; the compound was inactive in the other large screens (follow-up assays come after a bar, where shown).

COc1ccc(S(=O)(=O)Nc2ccc3c(c2)C(=O)N([C@@H](C)CO)C[C@H](C)[C@@H](CN(C)Cc2ccccc2)O3)cc1	none
O=S(=O)(NC1CC1)c1ccc(S(=O)(=O)N2CCc3ccccc32)cc1	Ecoli rRNA inh -20 (no result: E-sel inducer, MLL AF4-AF9 inh) | AID977621 inactive
COC(=O)c1sccc1NC(=O)Cn1nnc(-c2ccccc2C)n1	Ecoli rRNA inh -30 (no result: RAD54 branch, E-sel inducer) | AID977621 inactive
CCCNC(=O)Nc1ccc2c(c1)C(=O)N(C)[C@H]1CC[C@H](CC(=O)O)O[C@H]1CO2	none (no result: RAD52 anneal inh, MLL AF4-AF9 inh)
CCNC(=O)C1(C)CCCN(Cc2cccc3ccccc23)C1 (stereo unspecified)	Ecoli rRNA inh -23 (no result: INS-1E GSIS act) | AID977628 inconclusive
COC(=O)[C@]1(CO)N=C(c2ccc(OCCCO)cc2)O[C@@H]1c1ccccc1CN=[N+]=[N-]	none (no result: E-sel inducer, Ecoli rRNA inh, INS-1E GSIS act)
Cc1ccc(S(=O)(=O)N[C@H]2C=C[C@H](CC(=O)N3CCC(Cc4ccccc4)CC3)O[C@H]2CO)cc1	none
CNC[C@H]1Oc2ccc(NS(=O)(=O)c3ccc(OC)cc3)cc2CC(=O)N([C@@H](C)CO)C[C@H]1C	none
Cc1ccc(C2CC2c2n[nH]c(=S)n2-c2ccc(C)cc2)cc1 (stereo unspecified)	none (no result: E-sel inducer)
CC(C)CNC(=O)c1cccc(NC(=O)C(C)Oc2ccccc2)c1 (stereo unspecified)	Ecoli rRNA inh -24.2 (no result: RAD54 branch, E-sel inducer) | AID977621 inactive | AID977628 inactive
Nc1cc([N+](=O)[O-])ccc1Nc1ccc(O)cc1	Ecoli rRNA inh -24 | AID977628 inconclusive
CCCSc1nc(C)c2cc(C)cc(C)c2n1	none (no result: RAD54 branch, E-sel inducer, Ecoli rRNA inh, RAD52 anneal inh, MLL AF4-AF9 inh)
COC(=O)c1cc2c(c3c4cc(F)ccc4n(S(=O)(=O)c4ccccc4)c13)C(=O)N(Cc1ccco1)C2	Ecoli rRNA inh -18 (no result: RAD54 branch) | AID977621 inactive | AID977628 inconclusive
C[C@@H]1CN([C@@H](C)CO)C(=O)c2cc(NC(=O)Nc3ccc(F)cc3)ccc2O[C@H]1CN(C)Cc1ccc(-c2ccccc2)cc1	none
C[C@@H]1CCCCO[C@H](CN(C)C(=O)Nc2ccc(C(F)(F)F)cc2)[C@H](C)CN([C@@H](C)CO)C(=O)c2cc(NC(=O)C3CCCCC3)ccc2O1	none
COc1cccc(C(=O)NC2CC3CCCC(C2)N3S(=O)(=O)c2ccccc2)c1 (stereo unspecified)	Ecoli rRNA inh -31 (no result: RAD54 branch) | AID977621 inconclusive
O=C(NCCCN1CCOCC1)c1sc2cc([N+](=O)[O-])ccc2c1Cl	none (no result: E-sel inducer, Ecoli rRNA inh, RAD52 anneal inh, INS-1E GSIS act, MLL AF4-AF9 inh) | AID977628 inactive
Cc1ccc(C2NC(c3ccc(C)cc3)C(C)C(=O)C2C)cc1 (stereo unspecified)	Ecoli rRNA inh -27.4 (no result: RAD54 branch, MLL AF4-AF9 inh) | AID977621 inactive | AID977628 inactive
COc1cccc(-c2ccc3n(c2=O)C[C@@H]2[C@@H](CO)[C@H](C(=O)N(C)C)N(C(=O)C4CCC4)[C@H]32)c1	none
C[C@@H]1CCCCO[C@H](CN(C)C)[C@@H](C)CN([C@H](C)CO)C(=O)c2cc(NC(=O)Nc3cccc4ccccc34)ccc2O1	none | AID977621 inactive | AID977628 inconclusive
COc1ccc(Nc2nc(NCCO)nc(N3CCCC3)n2)cc1	Ecoli rRNA inh -16 | AID977621 inactive | AID977628 inconclusive
O=C(Nc1cccc(S(=O)(=O)c2cccc(NC(=O)C3CC3)c2)c1)C1CC1	Ecoli rRNA inh -23.2 (no result: E-sel inducer) | AID977621 inconclusive | AID977628 inactive
C[C@H]1CCCCO[C@H](CN(C)C)[C@@H](C)CN([C@@H](C)CO)C(=O)c2cc(NC(=O)Nc3cccc4ccccc34)ccc2O1	none | AID977621 inactive | AID977628 inconclusive
COc1ccc(NC(=O)c2nc[nH]c2C(=O)N(C)Cc2ccccc2)cc1	Ecoli rRNA inh -19 | AID977621 inconclusive
CN(C)c1ccc(-c2nnn(Cc3ccccc3Br)n2)cc1	Ecoli rRNA inh -19 (no result: E-sel inducer) | AID977621 inconclusive
Cc1ccc(C)c(C(=O)COC(=O)c2n[nH]c3ccccc23)c1	none (no result: RAD54 branch, INS-1E GSIS act)
N#Cc1cc2c(nc1SCc1ccc(Cl)cc1)CCCC2	none (no result: E-sel inducer)
CCCNc1ccc(C(=O)OCC)cc1[N+](=O)[O-]	Ecoli rRNA inh -30.5 | AID977621 inactive | AID977628 inactive
COC(=O)c1cc2c(c3c4cc(OC)ccc4n(C(=O)c4ccccc4)c13)C(=O)N(Cc1ccco1)C2	Ecoli rRNA inh -14 (no result: RAD54 branch, INS-1E GSIS act) | AID977621 inactive | AID977628 inactive
Cn1cc(CN2CCCC(C(=O)Nc3cccc(-c4cc5ccccc5[nH]4)c3)C2)cn1 (stereo unspecified)	Ecoli rRNA inh -33 (no result: E-sel inducer) | AID977621 inactive | AID977628 inactive
Cc1ccc(S(=O)(=O)Nc2cccc3c2O[C@H](CN(C)Cc2ccc4c(c2)OCO4)[C@@H](C)CN([C@H](C)CO)C3=O)cc1	none
COC(=O)C1CCN(C(=O)c2ccc(OC)c(S(=O)(=O)N3CCCc4ccccc43)c2)CC1	Ecoli rRNA inh -13.5 | AID977621 inactive | AID977628 inconclusive
O=c1c2ccccc2nc2c3ccccc3c(NCCN3CCOCC3)nn12	none (no result: RAD54 branch, E-sel inducer, Ecoli rRNA inh, RAD52 anneal inh, MLL AF4-AF9 inh)
CCc1ccc(OCC(=O)NCc2ccco2)c(Br)c1	Ecoli rRNA inh -21 (no result: E-sel inducer) | AID977621 inactive
Cc1ccccc1-c1ccc([C@H]2[C@@H](CO)N3CCCCN(S(=O)(=O)c4cn(C)cn4)C[C@@H]23)cc1	none
C[C@H](CO)N1C[C@H](C)[C@@H](CN(C)Cc2ccncc2)OCCCC[C@H](C)Oc2ccc(NS(=O)(=O)c3cn(C)cn3)cc2C1=O	none
COc1ccc(C(=O)COc2ccc(F)cc2)c(O)c1	Ecoli rRNA inh -21 | AID977621 inactive | AID977628 inactive
O=C(NCc1ccc2c(c1)OCO2)C1CCC(=O)N1C1CCCCC1 (stereo unspecified)	Ecoli rRNA inh -23 | AID977621 inactive | AID977628 inconclusive
O=C(NCc1ccco1)c1ccc(COc2cccc3ccccc23)cc1	Ecoli rRNA inh -24 | AID977621 inactive
OCCNc1nc(Nc2ccc(Cl)cc2)nc(N2CCCC2)n1	none
C[C@H]1CN([C@@H](C)CO)C(=O)c2cc(C3=CCCCC3)cnc2O[C@H]1CN(C)C(=O)c1ccc2c(c1)OCO2	none
Cc1ccc(Cl)cc1N1CCN(S(C)(=O)=O)CC1	Ecoli rRNA inh -35 (no result: E-sel inducer) | AID977628 inconclusive
C[C@@H]1CN([C@@H](C)CO)C(=O)c2cc(NC(=O)Nc3cccc4ccccc34)ccc2O[C@@H](C)CCCCO[C@H]1CN(C)C	none | AID977621 inactive | AID977628 inactive
CC(C)(C)c1cc(NCc2ccccn2)n2ncc(-c3ccc(Cl)cc3)c2n1	none (no result: INS-1E GSIS act)
COc1ccc(N2CCN(C(=O)CCCC(=O)c3ccccc3)CC2)cc1	none
COc1ccc(-c2ccc3n(c2=O)C[C@H]2[C@H](CO)[C@@H](C(=O)N(C)C)[C@@H]3N2Cc2ccncc2)cc1	none
CCN(CC)CCN(C(=O)c1ccc2c(c1)CCCC2)c1nc2ccc(F)cc2s1	Ecoli rRNA inh -23 (no result: RAD54 branch, E-sel inducer) | AID977621 inactive
CC(C)OCCCNC1=C(Cl)C(=O)c2ccccc2C1=O	none (no result: E-sel inducer)

From PubChem BioAssay
